{
  "source": "ChEMBL document CHEMBL1142527",
  "about": "“Tricyclic [1,2,4]triazine 1,4-dioxides as hypoxia selective cytotoxins” (J Med Chem, 2008)",
  "key": {"[1]": {"assay": "Solubility at 22 degC in culture medium in presence of 5% fetal calf serum", "type": "physicochemical", "settings": "culture medium with 5% fetal calf serum; read-out: solubility", "summary_of_the_method": "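Solubility of the HCl salts is determined in culture medium containing 5% fetal calf serum at 22 °C.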"}, "HT-29 [2]": {"system": "HT-29", "assay": "Cytotoxicity against human HT-29 cells after 4 hrs under strict hypoxic condition", "type": "functional, cell-based"}, "HT-29 [3]": {"system": "HT-29", "assay": "Hypoxic cytotoxicity ratio, ratio of aerobic IC50 to anoxic IC50 for human HT-29 cells", "type": "functional"}, "SiHa [4]": {"system": "SiHa", "assay": "Cytotoxicity against human SiHa cells after 4 hrs under strict hypoxic condition", "type": "functional, cell-based"}, "SiHa [5]": {"system": "SiHa", "assay": "Hypoxic cytotoxicity ratio, ratio of aerobic IC50 to anoxic IC50 for human SiHa cells", "type": "functional"}, "HT-29 [6]": {"system": "HT-29", "assay": "Drug diffusion coefficient in human HT-29 multicellular layer under 95% oxygen by liquid scintillation counting", "type": "ADME, cell-based", "summary_of_the_method": "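Tissue diffusion coefficient D measured in HT29 multicellular layers held under 95% O₂ to suppress bioreductive metabolism. Reported as ×10⁻⁷ cm²s⁻¹.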"}, "HT-29 [7]": {"system": "HT-29", "assay": "Metabolic stability in human HT-29 multicellular layer assessed as apparent first-order rate constant under anoxic condition", "type": "ADME, cell-based", "summary_of_the_method": "(§1)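 Stirred single-cell suspensions of anoxic HT29 cells are exposed for 3 h at a drug concentration giving roughly one log kill by 1 h. Clonogenic survival is followed, and extracellular drug is monitored by HPLC. Concentration-time data are fitted for the apparent first-order metabolic rate constant k_met, scaled to MCL cell density. CT₁₀ and M₁₀ (drug metabolized at 10% survival) are interpolated from the fitted PK/PD model.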"}, "HT-29 [8]": {"system": "HT-29", "assay": "Cytotoxicity against human HT-29 cells assessed as AUC-time curve providing 10% surviving fraction by clonogenic assay", "type": "functional"}, "HT-29 [9]": {"system": "HT-29", "assay": "Drug metabolism in human HT-29 cells assessed as amount of drug metabolized for one log of cell kill at their CT10 concentration for 1 hr", "type": "ADME, cell-based", "settings": "ht-29, 1 h", "summary_of_the_method": "as §1"}},
  "data": [
    {"compound": "CN(C)CCNc1n[n+]([O-])c2cc3c(cc2[n+]1[O-])CCO3", "values": [
      {"measurement": "solubility", "setting": "[1]", "result": "> 48", "unit": "mM"},
      {"measurement": "IC50", "setting": "HT-29 [2]; ht-29", "result": 2400, "unit": "nM"},
      {"measurement": "Ratio IC50", "setting": "HT-29 [3]", "result": 23},
      {"measurement": "IC50", "setting": "SiHa [4]; siha", "result": 300, "unit": "nM"},
      {"measurement": "Ratio IC50", "setting": "SiHa [5]", "result": 87},
      {"measurement": "D", "setting": "HT-29 [6]", "result": "4.3e-07", "unit": "cm²/s"},
      {"measurement": "Activity", "setting": "HT-29 [7]", "result": 3.15, "unit": "min⁻¹"},
      {"measurement": "Activity", "setting": "HT-29 [8]", "result": 18.6, "unit": "µM·h"},
      {"measurement": "Activity", "setting": "HT-29 [9]; 1 h", "result": 6732, "unit": "µM"}
    ]},
    {"compound": "CCCN(CCC)CCNc1n[n+]([O-])c2cc3c(cc2[n+]1[O-])CCC3", "values": [
      {"measurement": "solubility", "setting": "[1]", "result": 20, "unit": "mM"},
      {"measurement": "IC50", "setting": "HT-29 [2]; Homo sapiens, HT-29, 4 h", "result": 2500, "unit": "nM"},
      {"measurement": "Ratio IC50", "setting": "HT-29 [3]", "result": 77},
      {"measurement": "IC50", "setting": "SiHa [4]; Homo sapiens, SiHa, 4 h", "result": 700, "unit": "nM"},
      {"measurement": "Ratio IC50", "setting": "SiHa [5]", "result": 91},
      {"measurement": "D", "setting": "HT-29 [6]", "result": "1.92e-06", "unit": "cm²/s"},
      {"measurement": "Activity", "setting": "HT-29 [7]", "result": 1.07, "unit": "min⁻¹"},
      {"measurement": "Activity", "setting": "HT-29 [8]", "result": 31.8, "unit": "µM·h"},
      {"measurement": "Activity", "setting": "HT-29 [9]", "result": 3941, "unit": "µM"}
    ]},
    {"compound": "CN(C)CCNc1n[n+]([O-])c2cc3c(cc2[n+]1[O-])CCC3", "values": [
      {"measurement": "solubility", "setting": "[1]", "result": "> 51", "unit": "mM"},
      {"measurement": "IC50", "setting": "HT-29 [2]; Homo sapiens, HT-29, 4 h", "result": 2300, "unit": "nM"},
      {"measurement": "Ratio IC50", "setting": "HT-29 [3]", "result": 152},
      {"measurement": "IC50", "setting": "SiHa [4]; Homo sapiens, SiHa, 4 h", "result": 700, "unit": "nM"},
      {"measurement": "Ratio IC50", "setting": "SiHa [5]", "result": 111},
      {"measurement": "D", "setting": "HT-29 [6]", "result": "5.9e-07", "unit": "cm²/s"},
      {"measurement": "Activity", "setting": "HT-29 [7]", "result": 0.44, "unit": "min⁻¹"},
      {"measurement": "Activity", "setting": "HT-29 [8]", "result": 16, "unit": "µM·h"},
      {"measurement": "Activity", "setting": "HT-29 [9]", "result": 815, "unit": "µM"}
    ]},
    {"compound": "[O-][n+]1nc(NCCN2CCCCC2)[n+]([O-])c2cc3c(cc21)CCC3", "values": [
      {"measurement": "solubility", "setting": "[1]", "result": 1.9, "unit": "mM"},
      {"measurement": "IC50", "setting": "HT-29 [2]; Homo sapiens, HT-29, 4 h", "result": 5800, "unit": "nM"},
      {"measurement": "Ratio IC50", "setting": "HT-29 [3]", "result": 49},
      {"measurement": "IC50", "setting": "SiHa [4]; Homo sapiens, SiHa, 4 h", "result": 1300, "unit": "nM"},
      {"measurement": "Ratio IC50", "setting": "SiHa [5]", "result": 143},
      {"measurement": "D", "setting": "HT-29 [6]", "result": "1.19e-06", "unit": "cm²/s"},
      {"measurement": "Activity", "setting": "HT-29 [7]", "result": 1.25, "unit": "min⁻¹"},
      {"measurement": "Activity", "setting": "HT-29 [8]", "result": 15.6, "unit": "µM·h"},
      {"measurement": "Activity", "setting": "HT-29 [9]", "result": 2444, "unit": "µM"}
    ]},
    {"compound": "CN(C)CCNc1n[n+]([O-])c2c3c(ccc2[n+]1[O-])CCC3", "values": [
      {"measurement": "solubility", "setting": "[1]", "result": "> 54", "unit": "mM"},
      {"measurement": "IC50", "setting": "HT-29 [2]; Homo sapiens, HT-29, 4 h", "result": 3000, "unit": "nM"},
      {"measurement": "Ratio IC50", "setting": "HT-29 [3]", "result": 67},
      {"measurement": "IC50", "setting": "SiHa [4]; Homo sapiens, SiHa, 4 h", "result": 1600, "unit": "nM"},
      {"measurement": "Ratio IC50", "setting": "SiHa [5]", "result": 99},
      {"measurement": "D", "setting": "HT-29 [6]", "result": "8.4e-07", "unit": "cm²/s"},
      {"measurement": "Activity", "setting": "HT-29 [7]", "result": 0.74, "unit": "min⁻¹"},
      {"measurement": "Activity", "setting": "HT-29 [8]", "result": 26.3, "unit": "µM·h"},
      {"measurement": "Activity", "setting": "HT-29 [9]", "result": 2219, "unit": "µM"}
    ]}
  ]
}
